Screening results from PubChem.
Shown are actives, neighbours in structure and some others; about 1.2% of the full set was active somewhere.
MMP-13 inhibitor – blocks human MMP13 activity; actives 0.07% (n = 65,000); AID 570; P45452; inhibition, % at 4 µM; MMP-13 fTHP FRET cleavage, Mca fluorescence;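 active = inhibition above the mean of compound-free control plate wells plus 3 SD, cut at about 14% in these data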;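 note: 0% = DMSO wells and 100% = wells with reference MMP-13 inhibitor after basal subtraction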
HER2 expr 66K – inhibitors of human Her2 kinase expression; P04626; SKBR-3 HER2 protein level, AlphaScreen, 18-24 h; hits give low values; HER2 level % of control, % at 10 µM; actives 0.69% (n = 65,000); AID 645;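 active = HER2 level under 5% of the carrier-only control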;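 note: 100% = DMSO carrier and 0% = 500 nM PU-H71 HSP90 inhibitor; lower value means stronger loss of Her2 protein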
TNAP act mid DEA – human TNAP activation, intermediate phosphate acceptor | 64,000 tested, under 10 active | AID 813 | purified TNAP, CDP-star luminescence, 100 mM DEA, 30 min; hits give high values; scale: 0 levamisole-inhibited, 1 vehicle-only enzyme | activation factor at 20 µM;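 active = activation factor of at least 2 at 20 µM, relative to controls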
Ec RNAP inh – Escherichia coli RNA polymerase inhibition; P0A8V2; E. coli RNA polymerase, fluorescence transcription assay; inhibition, %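 (tested at 10 µM)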; actives 0.2% (n = 62,000); AID 559; in the data active = inhibition above about 20%;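 note: 0% = enzyme without compound and 100% = no enzyme blank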
SK-BR-3 tox 24h – SK-BR-3 proliferation inhibitors; SK-BR-3 viability, CellTiter-Glo ATP luminescence, 24 h; hits give low values; viability, % at 10 µM; actives 0.47% (n = 41,000);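 active = viability at or below the median of all test compounds minus 3 SD, in both replicates if run twice, cut at about 45% in these data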;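 note: 100% = median untreated cell wells and 0% = median positive control drug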
AP ELISA ortho – orthogonal test for alternative complement pathway inhibitors; Human serum alternative complement pathway, LPS-coated ELISA, C3 deposition; tested in compound mixtures; inhibition, % at 5 µM; actives 0.08% (n = 62,000);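 active = inhibition above 30% in each of the two pooled mixtures holding the compound, so the lower value exceeds 30%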;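 note: 0% = serum in Mg-EGTA without compound and 100% = EDTA serum blank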
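Test system: human serum complement alternative pathway, C3 deposition onto LPS / Medium: Mg2+-EGTA GVB++ buffer containing human serum at 1:15 dilution / Probe or stimulus: Plate-bound LPS / Times: 1 h at 37 °C / Signal: ELISA with HRP anti-human C3 antibody, TMB substrate, absorbance 450 nm / Measure: percent inhibition / Repeats: two pool placements per compound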
Active calls of the source: *; · = no result shown.

SMILES | MMP-13 inhibitor | HER2 expr 66K | TNAP act mid DEA | Ec RNAP inh | SK-BR-3 tox 24h | AP ELISA ortho
C=CCn1c(O)c(C(CC)=Nc2ccccc2NC(C)=O)c(=O)[nH]c1=O | 3 | 111 | 0.9 | · | 117 | 11
C[C@H]1CCC[C@H](O)CCCCCc2cc(O)cc(O)c2C(=O)O1 | 3 | -10* | 1 | 2 | · | 17
C=Cn1ccnc1P(=S)(c1nccn1C=C)C1CCCCC1 | 0 | 151 | 1 | 2 | 87 | 9
O=P(C(c1c[nH]c2ccccc12)N1CCOCC1)(N1CCOCC1)N1CCOCC1 (stereo not drawn) | -8 | 78 | 0.9 | 5 | 93 | 21
O=c1c2ccccc2[se]n1-c1ccccc1 | 3 | 97 | 0.9 | 37* | 89 | -2
C=CCn1c(O)c(C(CC)=NCCCO)c(=O)[nH]c1=O | 1 | 140 | 1 | 9 | 44* | -9
Nc1c(C(=O)NC2CCCC2)c2nc3ccccc3nc2n1CC1CCCO1 (stereo not drawn) | -120 | -28* | 1 | 1 | 115 | 3
CCCCN1C(=O)NC(=O)C2(Cc3c(nc4c(C)cccn4c3=O)N3CCc4ccccc4C32)C1=O (stereo not drawn) | 2 | 1.2* | 1 | 4 | 121 | 16
CCC(=NCc1ccc(F)cc1)c1c(O)n(C)c(=O)n(C)c1=O | 2 | 80 | 0.9 | 4 | 79 | 3
COc1ccc(-n2c(O)c(C(C)=NCCN3CCNCC3)c(=O)[nH]c2=O)cc1 | 0 | 111 | 0.9 | 9 | 94 | 2
CCOC(C(=O)OCC(O)CN(CC)CC)(c1ccccc1)c1ccccc1 (stereo not drawn) | -1 | 103 | 0.9 | 22* | 79 | -7
CCCCn1c(O)c(C(CC)=NCc2ccc3c(c2)OCO3)c(=O)[nH]c1=O | -4 | 101 | 0.9 | -1 | 90 | 23
CCn1nc(-c2ccccc2)nc2c(=O)n(C)c(=O)nc1-2 | 4 | -14* | 0.8 | 1 | 38* | 6
O=C(c1sc2ccccc2c1Cl)N1CCC2(CC1)OCCO2 | -1 | 116 | 0.9 | -10 | 92 | 3
C[C@H]1CCC[C@@H](O)CCC/C=C/c2cc(O)cc(O)c2C(=O)O1 | -2 | -14* | 0.9 | 1 | 92 | 12
Clc1ccc(CSC(Cn2ccnc2)c2ccc(Cl)cc2Cl)cc1 (stereo not drawn) | 1 | 82 | 1.3 | 12 | 101 | 13
COc1cccc(-n2c(O)c(C=NCCN3CCOCC3)c(=O)[nH]c2=O)c1 | 3 | 116 | 1.1 | 3 | 103 | ·
C=CCN(CC=C)Cc1c[nH]c2ccccc12 | -3 | 23 | 0.9 | 2 | 27* | 6
CC(C)(C)n1c(O)c(C=Nc2ccc3c(c2)CCC3)c(=O)[nH]c1=O | 1 | 69 | 0.8 | 6 | 72 | 14
C[C@H]1CCC/C=C/C2C[C@H](O)CC2[C@H](O)/C=C/C(=O)O1 (stereo partly drawn) | 0 | 94 | 0.9 | 4 | 100 | 15
CC1(C)C(c2ccccc2)=NC(c2cccnc2)N1O (stereo not drawn) | · | 101 | 0.8 | 11 | 103 | 14
N=c1c[n+](CC23CC4CC(CC(C4)C2)C3)[n-]o1 | 2 | 42 | 0.9 | -2 | · | 18
C=CCn1c(O)c(C(CC)=NCc2cc(OC)cc(OC)c2)c(=O)[nH]c1=O | 3 | 91 | 1 | 11 | 34* | 0
O=C1NC(=O)C(CCc2ccncc2)(c2ccccc2)C(=O)N1 | 37* | 212 | 1 | 7 | 91 | -2
Cc1c(C(=O)N2CCC3(CC2)OCCO3)sc2ncnc(N3CCN(c4ccccn4)CC3)c12 | -1 | 84 | 0.9 | 2 | 38* | 7
Clc1ccc(COC(Cn2ccnc2)c2ccc(Cl)cc2Cl)cc1 (stereo not drawn) | -2 | -15* | 1.1 | 7 | 103 | 18
